Assays:
[1] = target: T1, Sodium channel protein type 9 subunit alpha (Homo sapiens, UniProt Q15858); test: Modulation of human Nav1.7 in closed state assessed as inhibition of inward current after 4 mins by whole-cell electrophysiology
Procedure, shortened: (§1)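 Automated whole-cell patch clamp (QPatch HT) on trypsin-EDTA-dissociated cells held in serum-free medium. Closed-state test pulse depolarizes from -100 mV. 0.1% DMSO vehicle for 4 min is followed by four cumulative bolus concentrations (0.3–10 µM, 0.1% DMSO final), each incubated 4 min. Peak inward current from the last three sweeps is compared with vehicle, and IC50 comes from a 4-parameter logistic fit constrained 0–100%, n≥3.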

[2] = target: T2, Sodium channel protein type 4 subunit alpha (Homo sapiens, UniProt P35499); test: Modulation of human Nav1.4 in closed state assessed as inhibition of inward current after 4 mins by whole-cell electrophysiology; procedure, shortened: as §1
[3] = target: T1, Sodium channel protein type 9 subunit alpha; test: Modulation of human Nav1.7 in open-inactivated state assessed as inhibition of inward current after 4 mins by whole-cell electrophysiology
Procedure, shortened: (§2)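 Cells dissociated with trypsin-EDTA are kept in serum-free medium and recorded by QPatch HT whole-cell clamp with a high-frequency, pathophysiological protocol. The open-inactivated test pulse depolarizes from about -70 mV. After 4 min of vehicle (0.1% DMSO), 0.3–10 µM is added cumulatively, 4 min per level. Percent inhibition of peak inward current uses the mean of the last three sweeps against vehicle. IC50 is fitted by a constrained 4-parameter logistic, mean ± SD of ≥3 experiments.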

[4] = target: T3, Sodium channel protein type 3 subunit alpha (Homo sapiens, UniProt Q9NY46); test: Modulation of human Nav1.3 in closed state assessed as inhibition of inward current after 4 mins by whole-cell electrophysiology; procedure, shortened: as §1
[5] = target: T2, Sodium channel protein type 4 subunit alpha; test: Modulation of human Nav1.4 in open-inactivated state assessed as inhibition of inward current after 4 mins by whole-cell electrophysiology; procedure, shortened: as §2
[6] = target: T3, Sodium channel protein type 3 subunit alpha; test: Modulation of human Nav1.3 in open-inactivated state assessed as inhibition of inward current after 4 mins by whole-cell electrophysiology

T3 sequence (Q9NY46 whole entry): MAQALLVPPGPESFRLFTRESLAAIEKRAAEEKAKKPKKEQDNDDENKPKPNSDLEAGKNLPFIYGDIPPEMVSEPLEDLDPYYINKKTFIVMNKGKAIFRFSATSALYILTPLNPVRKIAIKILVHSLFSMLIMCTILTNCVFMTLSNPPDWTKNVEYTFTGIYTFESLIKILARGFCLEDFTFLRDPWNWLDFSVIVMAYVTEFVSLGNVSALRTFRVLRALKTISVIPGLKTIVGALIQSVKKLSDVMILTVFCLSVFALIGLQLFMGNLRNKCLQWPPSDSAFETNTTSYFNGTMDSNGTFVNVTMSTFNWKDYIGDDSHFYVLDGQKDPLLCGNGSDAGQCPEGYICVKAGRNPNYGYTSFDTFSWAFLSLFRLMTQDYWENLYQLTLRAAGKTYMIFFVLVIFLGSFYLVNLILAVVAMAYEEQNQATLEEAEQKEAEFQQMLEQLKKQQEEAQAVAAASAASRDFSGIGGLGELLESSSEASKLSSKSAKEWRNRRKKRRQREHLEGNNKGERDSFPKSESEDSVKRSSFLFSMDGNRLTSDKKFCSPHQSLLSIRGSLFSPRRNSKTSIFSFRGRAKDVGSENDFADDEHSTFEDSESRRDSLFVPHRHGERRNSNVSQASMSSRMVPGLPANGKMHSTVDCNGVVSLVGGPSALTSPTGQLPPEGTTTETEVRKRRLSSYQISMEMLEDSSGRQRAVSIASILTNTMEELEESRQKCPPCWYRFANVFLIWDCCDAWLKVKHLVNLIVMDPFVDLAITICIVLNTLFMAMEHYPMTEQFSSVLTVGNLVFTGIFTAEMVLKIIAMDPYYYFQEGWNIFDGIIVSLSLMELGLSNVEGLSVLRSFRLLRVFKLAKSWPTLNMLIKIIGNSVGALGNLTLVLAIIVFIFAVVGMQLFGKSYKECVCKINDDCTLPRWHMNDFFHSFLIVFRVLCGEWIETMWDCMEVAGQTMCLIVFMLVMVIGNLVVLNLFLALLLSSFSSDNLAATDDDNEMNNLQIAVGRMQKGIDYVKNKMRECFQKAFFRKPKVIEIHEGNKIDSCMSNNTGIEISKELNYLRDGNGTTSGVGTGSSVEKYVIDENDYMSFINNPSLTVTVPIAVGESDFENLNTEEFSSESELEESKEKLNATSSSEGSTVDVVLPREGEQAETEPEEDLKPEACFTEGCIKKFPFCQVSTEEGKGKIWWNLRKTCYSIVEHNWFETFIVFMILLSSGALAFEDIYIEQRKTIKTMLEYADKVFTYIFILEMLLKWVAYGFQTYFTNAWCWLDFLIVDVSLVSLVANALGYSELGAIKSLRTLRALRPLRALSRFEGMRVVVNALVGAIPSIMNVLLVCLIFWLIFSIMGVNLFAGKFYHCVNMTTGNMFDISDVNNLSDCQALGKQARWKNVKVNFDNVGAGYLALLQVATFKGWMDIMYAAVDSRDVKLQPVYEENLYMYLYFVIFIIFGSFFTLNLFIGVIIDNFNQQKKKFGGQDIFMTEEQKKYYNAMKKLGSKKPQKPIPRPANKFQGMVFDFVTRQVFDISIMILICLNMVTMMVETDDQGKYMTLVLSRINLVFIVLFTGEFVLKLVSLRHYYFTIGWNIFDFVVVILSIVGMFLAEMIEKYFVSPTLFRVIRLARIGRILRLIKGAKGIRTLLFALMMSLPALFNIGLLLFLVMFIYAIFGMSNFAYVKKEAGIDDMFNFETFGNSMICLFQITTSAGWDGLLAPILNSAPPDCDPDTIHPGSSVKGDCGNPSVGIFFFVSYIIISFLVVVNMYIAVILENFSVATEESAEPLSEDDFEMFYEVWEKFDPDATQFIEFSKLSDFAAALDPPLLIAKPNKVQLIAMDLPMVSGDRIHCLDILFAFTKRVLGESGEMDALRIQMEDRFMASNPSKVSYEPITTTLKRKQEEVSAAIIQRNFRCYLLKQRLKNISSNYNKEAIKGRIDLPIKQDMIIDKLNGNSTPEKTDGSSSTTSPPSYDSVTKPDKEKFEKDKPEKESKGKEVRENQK
T2 sequence (P35499 whole entry): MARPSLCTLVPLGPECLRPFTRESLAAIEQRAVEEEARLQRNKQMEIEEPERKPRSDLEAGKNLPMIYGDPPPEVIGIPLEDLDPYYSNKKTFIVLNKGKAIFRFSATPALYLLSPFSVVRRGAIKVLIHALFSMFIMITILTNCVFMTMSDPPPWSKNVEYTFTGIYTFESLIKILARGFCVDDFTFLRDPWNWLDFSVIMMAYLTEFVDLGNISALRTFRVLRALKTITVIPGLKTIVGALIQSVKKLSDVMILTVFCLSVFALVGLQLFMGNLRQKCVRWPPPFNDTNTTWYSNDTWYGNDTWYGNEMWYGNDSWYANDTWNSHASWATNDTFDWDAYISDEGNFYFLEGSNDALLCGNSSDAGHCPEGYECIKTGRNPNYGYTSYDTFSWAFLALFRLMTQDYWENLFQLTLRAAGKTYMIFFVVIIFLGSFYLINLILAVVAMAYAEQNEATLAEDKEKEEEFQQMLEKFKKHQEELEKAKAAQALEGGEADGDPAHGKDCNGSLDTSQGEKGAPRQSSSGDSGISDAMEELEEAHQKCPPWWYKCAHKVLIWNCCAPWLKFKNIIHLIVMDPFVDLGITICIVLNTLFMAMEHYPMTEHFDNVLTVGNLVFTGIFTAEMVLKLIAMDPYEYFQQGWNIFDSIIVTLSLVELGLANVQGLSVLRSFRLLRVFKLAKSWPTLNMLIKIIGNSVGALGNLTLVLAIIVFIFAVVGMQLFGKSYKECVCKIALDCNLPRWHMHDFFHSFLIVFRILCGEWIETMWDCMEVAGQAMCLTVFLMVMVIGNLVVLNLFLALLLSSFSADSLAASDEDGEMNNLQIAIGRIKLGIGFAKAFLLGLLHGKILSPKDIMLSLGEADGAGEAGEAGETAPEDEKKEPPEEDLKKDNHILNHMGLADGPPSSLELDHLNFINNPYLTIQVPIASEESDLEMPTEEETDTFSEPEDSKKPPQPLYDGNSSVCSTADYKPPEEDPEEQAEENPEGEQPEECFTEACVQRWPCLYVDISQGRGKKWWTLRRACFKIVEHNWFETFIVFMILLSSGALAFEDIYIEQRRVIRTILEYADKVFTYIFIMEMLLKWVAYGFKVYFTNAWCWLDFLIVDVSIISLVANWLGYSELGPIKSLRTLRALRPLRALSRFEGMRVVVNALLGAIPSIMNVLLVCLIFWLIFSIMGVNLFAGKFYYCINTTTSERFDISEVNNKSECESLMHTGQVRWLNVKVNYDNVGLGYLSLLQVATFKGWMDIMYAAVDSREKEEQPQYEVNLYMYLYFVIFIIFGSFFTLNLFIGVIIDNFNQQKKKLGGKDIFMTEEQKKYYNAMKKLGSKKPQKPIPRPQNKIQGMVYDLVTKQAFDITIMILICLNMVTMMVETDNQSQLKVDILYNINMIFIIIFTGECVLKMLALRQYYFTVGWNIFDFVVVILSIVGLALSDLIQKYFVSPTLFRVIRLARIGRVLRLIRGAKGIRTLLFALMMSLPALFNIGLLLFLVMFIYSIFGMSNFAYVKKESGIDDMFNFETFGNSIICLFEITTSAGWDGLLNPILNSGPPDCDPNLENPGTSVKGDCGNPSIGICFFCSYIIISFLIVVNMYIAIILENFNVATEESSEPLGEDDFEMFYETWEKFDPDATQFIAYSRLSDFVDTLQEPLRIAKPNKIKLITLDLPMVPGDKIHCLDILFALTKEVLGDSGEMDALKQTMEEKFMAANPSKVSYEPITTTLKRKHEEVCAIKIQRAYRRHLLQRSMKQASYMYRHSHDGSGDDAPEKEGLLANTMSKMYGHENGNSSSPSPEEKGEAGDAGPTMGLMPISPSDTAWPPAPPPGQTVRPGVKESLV

Structure (SMILES) | IC50 [1] [µM] | IC50 [2] [µM] | IC50 [3] [µM] | IC50 [4] [µM] | IC50 [5] [µM] | IC50 [6] [µM]
CC(C)(C)OC(=O)n1cc(-c2cccc(NC(=O)c3cc4ccccc4[nH]3)c2)nc1N | > 30 | > 30 | > 30 | > 30 | > 30 | 26
Nc1nc(-c2cccc(NC(=O)c3cc4ccccc4[nH]3)c2)c[nH]1 | > 30 | > 30 | > 30 | > 30 | > 30 | > 30
Nc1nc(-c2ccc(NC(=O)c3cc4ccccc4[nH]3)cc2)c[nH]1 | > 30 | > 30 | > 30 | > 30 | > 30 | > 30
CC(C)(C)OC(=O)n1cc(-c2cccc(NC(=O)[C@H]3CCCN3)c2)nc1N | > 30 | > 30 | 29 | > 30 | > 30 | > 30
CC(C)(C)OC(=O)n1cc(-c2ccc(NC(=O)[C@H]3CCCN3)cc2)nc1N | > 30 | > 30 | > 30 | > 30 | > 30 | > 30
CC(C)(C)OC(=O)n1cc(-c2ccc(NC(=O)[C@@H]3CCCN3)cc2)nc1N | > 30 | > 30 | 19 | > 30 | > 30 | 25
Nc1nc(-c2ccc(NC(=O)[C@@H]3CCCN3)cc2)c[nH]1 | > 30 | > 30 | > 30 | > 30 | > 30 | 13
CNc1nc(-c2cccc(NC(=O)c3ccco3)c2)cn1C(=O)OC(C)(C)C | > 30 | > 30 | 26 | > 30 | > 30 | > 30
Nc1nc(-c2cccc(NC(=O)c3ccc[nH]3)c2)cn1C(=O)c1ccc[nH]1 | > 30 | > 30 | 19 | > 30 | > 30 | 25

The remaining lines, values ahead:

IC50 [1] [µM] | IC50 [2] [µM] | IC50 [3] [µM] | IC50 [4] [µM] | IC50 [5] [µM] | IC50 [6] [µM] | Structure (SMILES)
> 30 | > 30 | > 30 | > 30 | > 30 | > 30 | CNc1nc(-c2cccc(NC(=O)c3cc4ccccc4[nH]3)c2)c[nH]1
> 30 | > 30 | > 30 | > 30 | > 30 | > 30 | CNc1nc(-c2cccc(NC(=O)c3cc4ccccc4[nH]3)c2)cn1C(=O)OC(C)(C)C
> 30 | > 30 | > 30 | > 30 | > 30 | > 30 | CC(C)(C)OC(=O)n1cc(-c2ccc(NC(=O)c3ccc[nH]3)cc2)nc1N
> 30 | > 30 | > 30 | > 30 | > 30 | > 30 | Nc1nc(-c2cccc(NC(=O)c3ccc[nH]3)c2)c[nH]1
> 30 | > 30 | 27 | > 30 | > 30 | > 30 | Nc1nc(-c2ccc(NC(=O)c3ccc[nH]3)cc2)c[nH]1
> 30 | > 30 | > 30 | > 30 | > 30 | 23 | CC(C)(C)OC(=O)n1cc(-c2cccc(NC(=O)c3cc[nH]c3)c2)nc1N
> 30 | > 30 | > 30 | > 30 | 15 | 12 | Nc1nc(-c2cccc(NC(=O)c3cc[nH]c3)c2)c[nH]1
> 30 | > 30 | 22 | > 30 | > 30 | 27 | CC(C)(C)OC(=O)n1cc(-c2ccc(NC(=O)c3ccco3)cc2)nc1N
> 30 | > 30 | > 30 | > 30 | 28 | 22 | CC(C)(C)OC(=O)n1cc(-c2ccc(NC(=O)c3cc4ccccc4[nH]3)cc2)nc1N
> 30 | > 30 | > 30 | > 30 | 26 | 27 | CC(C)(C)OC(=O)n1cc(-c2cccc(NC(=O)c3c[nH]c4ccccc34)c2)nc1N
> 30 | > 30 | 26 | > 30 | 14 | 12 | Nc1nc(-c2cccc(NC(=O)c3c[nH]c4ccccc34)c2)c[nH]1
> 30 | > 30 | > 30 | > 30 | 25 | 25 | CC(C)(C)OC(=O)n1cc(-c2cccc(NC(=O)c3ccc[nH]3)c2)nc1N
– | – | – | – | 2 | 10.5 | CCN(CC)CC(=O)Nc1c(C)cccc1C [LIDOCAINE]

Source: ChEMBL document CHEMBL3112572, “Substituted 4-phenyl-2-aminoimidazoles and 4-phenyl-4,5-dihydro-2-aminoimidazoles as voltage-gated sodium channel modulators” (Eur J Med Chem, 2014)
